These results are taken from ChEMBL document CHEMBL1145596 (Bioorg Med Chem Lett, 2008).

Series [1] is described as follows: Dissociation constant, pKa of the compound. The class given is physicochemical.
Series [2] is described as follows: Lipophilicity, log P of the compound. The class given is physicochemical. Particulars: octanol/water. In a few lines:
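LogP computed for the unprotonated molecule with a commercial software package. Not measured experimentally.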

The subject of series [3] is L5178Y. Briefly: Cytocidal activity against human MDR1 gene transfected mouse L5178Y cells after 48 hrs by MTT method. The class given is functional. Particulars: read-out: ID50 (the source's name). In a few lines: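 Cells incubated with a range of compound concentrations for 48 h at 37 °C. Viability read by MTT. ID50 derived from the curves. Values are means of duplicate experiments.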
(Tetrazolium assays rely on reduction of a dye to a coloured formazan, in cell work by metabolically active cells.)

The target in series [4] is T1, ATP-dependent translocase ABCB1 (Homo sapiens, UniProt P08183). Briefly: Reversal of P-glycoprotein-mediated multidrug resistance in human MDR1 gene transfected mouse L5178Y cells assessed as fluorescence activity ratio at 40 ug/ml by flow cytometry. The class given is cell-based. Background: A flow cytometer gives signals particle by particle.
The target in series [5] is T1, ATP-dependent translocase ABCB1. The experiment in a line: Reversal of P-glycoprotein-mediated multidrug resistance in human MDR1 gene transfected mouse L5178Y cells assessed as fluorescence activity ratio at 4 ug/ml by flow cytometry. It is filed as cell-based.
For series [6], the system named is L5178Y. The experiment in a line: Toxicity in human MDR1 gene transfected mouse L5178Y cells at 40 ug/ml. The class given is cell-based.
The target in series [7] is T1, ATP-dependent translocase ABCB1. The experiment in a line: Reversal of P-glycoprotein-mediated multidrug resistance in human MDR1 gene transfected human Colo 320 cells assessed as fluorescence activity ratio at 4 ug/ml by flow cytometry. It is filed as cell-based. In a few lines:
(§1)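 Colo320/MDR1 cells run as for the L5178 rhodamine 123 assay: compound preincubation 10 min at room temperature, then rhodamine 123 (final 5.2 μM) for 20 min at 37 °C. Monolayers detached with 0.25% trypsin for 2–3 min before flow cytometry. FAR taken as the treated/untreated fluorescence ratio in MDR cells over that in parental cells.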

Series [8] has the same target. Briefly: Reversal of P-glycoprotein-mediated multidrug resistance in human MDR1 gene transfected mouse L5178Y cells assessed as fluorescence activity ratio at 0.4 ug/ml by flow cytometry. The class given is cell-based. Summed up:
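L5178 MDR1-transfected cells and parental cells grown in McCoy's 5A with 10% heat-inactivated horse serum, L-glutamine and antibiotics. Compound in DMSO added to cell aliquots for 10 min at room temperature. Rhodamine 123 then added (final 5.2 μM) for 20 min at 37 °C. Cells washed twice, resuspended in PBS pH 7.4, read by flow cytometry. FAR = (treated/untreated MDR) ÷ (treated/untreated parental).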

The target is the same in series [9]. Briefly: Reversal of P-glycoprotein-mediated multidrug resistance in human MDR1 gene transfected human Colo 320 cells assessed as fluorescence activity ratio at 0.4 ug/ml by flow cytometry. It is filed as cell-based. Summed up: as §1

In brackets after ≈: the same amount, converted by molar mass.

T1 sequence (P08183 whole entry): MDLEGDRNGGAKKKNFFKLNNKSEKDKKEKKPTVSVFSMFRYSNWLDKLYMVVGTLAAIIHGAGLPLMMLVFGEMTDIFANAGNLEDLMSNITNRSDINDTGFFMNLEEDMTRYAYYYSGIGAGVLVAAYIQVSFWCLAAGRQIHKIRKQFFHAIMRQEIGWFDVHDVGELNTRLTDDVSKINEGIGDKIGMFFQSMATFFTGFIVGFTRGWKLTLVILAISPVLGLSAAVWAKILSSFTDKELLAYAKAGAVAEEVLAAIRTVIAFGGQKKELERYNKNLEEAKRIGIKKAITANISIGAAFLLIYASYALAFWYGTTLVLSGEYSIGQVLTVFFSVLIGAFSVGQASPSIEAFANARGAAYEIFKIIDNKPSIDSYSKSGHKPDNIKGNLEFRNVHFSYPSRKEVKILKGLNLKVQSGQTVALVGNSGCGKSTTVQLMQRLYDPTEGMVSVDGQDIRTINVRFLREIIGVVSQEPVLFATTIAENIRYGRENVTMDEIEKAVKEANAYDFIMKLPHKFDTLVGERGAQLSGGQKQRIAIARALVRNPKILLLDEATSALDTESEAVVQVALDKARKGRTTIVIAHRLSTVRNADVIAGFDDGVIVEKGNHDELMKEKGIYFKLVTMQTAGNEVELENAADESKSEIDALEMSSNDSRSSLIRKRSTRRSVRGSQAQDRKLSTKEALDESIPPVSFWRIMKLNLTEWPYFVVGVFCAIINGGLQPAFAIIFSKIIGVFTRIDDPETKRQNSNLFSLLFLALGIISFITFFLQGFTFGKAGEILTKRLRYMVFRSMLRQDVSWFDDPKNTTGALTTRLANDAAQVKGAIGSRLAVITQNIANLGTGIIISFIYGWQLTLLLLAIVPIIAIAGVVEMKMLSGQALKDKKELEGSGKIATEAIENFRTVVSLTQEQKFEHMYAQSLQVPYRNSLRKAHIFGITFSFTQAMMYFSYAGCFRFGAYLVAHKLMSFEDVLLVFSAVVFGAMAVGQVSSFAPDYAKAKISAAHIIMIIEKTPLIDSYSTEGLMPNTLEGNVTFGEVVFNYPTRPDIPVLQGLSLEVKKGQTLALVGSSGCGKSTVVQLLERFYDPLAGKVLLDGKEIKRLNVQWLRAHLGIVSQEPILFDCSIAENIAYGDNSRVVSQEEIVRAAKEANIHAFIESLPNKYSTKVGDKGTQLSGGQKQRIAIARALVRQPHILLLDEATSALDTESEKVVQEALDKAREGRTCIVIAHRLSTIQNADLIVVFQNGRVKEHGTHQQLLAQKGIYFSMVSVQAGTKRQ

`CCN(CC)CCOc1ccc(C(=O)N2C/C(=C\c3ccccc3)C(=O)/C(=C/c3ccccc3)C2)cc1.Cl` showed a pKa in series [1] of 10.8. The LogP in series [2] came out at 5.35. Moreover, the IC50 with L5178Y [3] was determined as 3.27 µg/mL.

For the molecule `CC[N+](C)(CC)CCOc1ccc(C(=O)N2C/C(=C\c3ccc([N+](=O)[O-])cc3)C(=O)/C(=C/c3ccc([N+](=O)[O-])cc3)C2)cc1.[I-]`, the Ratio came to 1.22 in [4] and 1.03 in [5]. In addition, the LogP in series [2] (read-out: LogP) worked out at 1.3.

`Cc1ccc(/C=C2\CN(C(=O)c3ccc(OCCN(C)C)cc3)C/C(=C\c3ccc(C)cc3)C2=O)cc1.Cl` returned a pKa in series [1] of 10.7. This molecule displayed a LogP in series [2] of 5.5. In the series on L5178Y [6], the Activity entry is given as “Toxic”.

In series [2], `O=C1/C(=C/c2ccc([N+](=O)[O-])cc2)CNC/C1=C\c1ccc([N+](=O)[O-])cc1` gave a LogP of 3.27.

The molecule `Cl.O=C1/C(=C/c2ccccc2)CN(C(=O)c2ccc(OCCN3CCOCC3)cc2)C/C1=C\c1ccccc1` yielded a pKa in series [1] of 8.5. For the same molecule, the LogP in series [2] (read-out: LogP) came out at 4.64.

Turning to `O=C1/C(=C/c2ccc(Cl)cc2)CNC/C1=C\c1ccc(Cl)cc1`, the Ratio in [4] worked out at 0.91; in series [5], 1.25. Besides, the LogP in series [2] is on record as 4.71.

As to `Cl.O=C1/C(=C/c2ccc([N+](=O)[O-])cc2)CN(C(=O)c2ccc(OCCN3CCOCC3)cc2)C/C1=C\c1ccc([N+](=O)[O-])cc1`, the pKa in [1] was found to be 8.5. For the same molecule, in series [2] (read-out: LogP), the LogP was determined as 4.36.

In series [1], `CN(C)CCOc1ccc(C(=O)N2C/C(=C\c3ccc([N+](=O)[O-])cc3)C(=O)/C(=C/c3ccc([N+](=O)[O-])cc3)C2)cc1.Cl` gave a pKa of 10.7. Also, the LogP in series [2] (read-out: LogP) turned out to be 4.52.

Take `CC[N+](C)(CC)CCOc1ccc(C(=O)N2C/C(=C\c3ccc(Cl)cc3)C(=O)/C(=C/c3ccc(Cl)cc3)C2)cc1.[I-]`: the Ratio was 1.85 in series [4] and 1.21 in [5]. The LogP in series [2] (read-out: LogP) was 2.73.

In series [1], `Cl.O=C1/C(=C/c2ccc([N+](=O)[O-])cc2)CN(C(=O)c2ccc(OCCN3CCCCC3)cc2)C/C1=C\c1ccc([N+](=O)[O-])cc1` yielded a pKa of 11.1. Further, the Ratio is 51.5 in series [4] and 145 in series [5]. This molecule also displayed a LogP in series [2] of 5.42. The IC50 with L5178Y [3] was 2.15 µg/mL.

Consider `COc1ccc(CCN(C)CCC[C@](C#N)(c2ccc(OC)c(OC)c2)C(C)C)cc1OC`, for which the IC50 in the series on L5178Y [3] turned out to be 42 µg/mL (≈ 92.4 µM).

Molecule `CCN(CC)CCOc1ccc(C(=O)N2C/C(=C\c3ccc([N+](=O)[O-])cc3)C(=O)/C(=C/c3ccc([N+](=O)[O-])cc3)C2)cc1.Cl` returned a pKa in [1] of 10.8. For the same molecule, the Ratio in [4] came out at 14.1; in [5] it was 77.5. This molecule yielded a log partition coefficient (LogP) in series [2] of 5.27.

Consider `O=C1/C(=C/c2ccccc2)CNC/C1=C\c1ccccc1`, for which the figures for the Ratio in series [4] and in series [5] were 2 and 1.58, respectively. The molecule further gave a LogP in [2] of 3.38.

In turn, `Cc1ccc(/C=C2\CN(C(=O)c3ccc(OCCN4CCOCC4)cc3)C/C(=C\c3ccc(C)cc3)C2=O)cc1.Cl` showed a pKa in series [1] of 8.5. Also, the LogP in series [2] (read-out: LogP) worked out at 5.34.

`Cc1ccc(/C=C2\CN(C(=O)c3ccc(OCCN4CCCCC4)cc3)C/C(=C\c3ccc(C)cc3)C2=O)cc1.Cl` returned a pKa in series [1] of 11.1. The Ratio in [4] is recorded as 146; in series [7], 10.8; in [8], 7.35; in series [5], 179; in [9], 2.49. This molecule came in with a LogP in [2] of 6.4. The IC50 with L5178Y [3] is 2.83 µg/mL.

Take `CC[N+](C)(CC)CCOc1ccc(C(=O)N2C/C(=C\c3ccccc3)C(=O)/C(=C/c3ccccc3)C2)cc1.[I-]`: the Ratio turned out to be 1.05 in series [4] and 1.37 in series [5]. In series [2] (read-out: LogP), the LogP was determined as 1.37.

The molecule `Cl.O=C1/C(=C/c2ccccc2)CN(C(=O)c2ccc(OCCN3CCCCC3)cc2)C/C1=C\c1ccccc1` came in with a pKa in series [1] of 11.1. Also, in series [2], the LogP was 5.51. In the series on L5178Y [3], the IC50 was found to be 3.28 µg/mL.

Turning to `Cl.O=C1/C(=C/c2ccc(Cl)cc2)CN(C(=O)c2ccc(OCCN3CCOCC3)cc2)C/C1=C\c1ccc(Cl)cc1`, in series [1], the pKa is 8.5. Also, the Ratio is listed as 6.88 in series [4] and 76 in series [5]. The LogP in series [2] (read-out: LogP) is 5.8.

`CC[N+](C)(CC)CCOc1ccc(C(=O)N2C/C(=C\c3ccc(C)cc3)C(=O)/C(=C/c3ccc(C)cc3)C2)cc1.[I-]`: the results for the Ratio in series [4] and in series [5] were 114 and 1.93, respectively. For the same molecule, the LogP in series [2] (read-out: LogP) worked out at 2.27.

Take `CCN(CC)CCOc1ccc(C(=O)N2C/C(=C\c3ccc(C)cc3)C(=O)/C(=C/c3ccc(C)cc3)C2)cc1.Cl`: the pKa in series [1] is 10.8. The Ratio in series [4] amounted to 66.6; in [5], 106. Moreover, the lipophilicity (LogP) in series [2] is listed as 6.25. The IC50 with L5178Y [3] came out at 1.56 µg/mL.

As for `CN(C)CCOc1ccc(C(=O)N2C/C(=C\c3ccc(Cl)cc3)C(=O)/C(=C/c3ccc(Cl)cc3)C2)cc1.Cl`, in series [1], the pKa was determined as 10.7. In series [2], the LogP was 5.95.

In series [1], `Cl.O=C1/C(=C/c2ccc(Cl)cc2)CN(C(=O)c2ccc(OCCN3CCCCC3)cc2)C/C1=C\c1ccc(Cl)cc1` had a pKa of 11.1. Further, the values for the Ratio in series [4] and in series [5] were 133 and 157, respectively. Also, the LogP in series [2] is recorded as 6.86. In addition, the IC50 with L5178Y [3] was determined as 4.17 µg/mL.

Turning to `CN(C)CCOc1ccc(C(=O)N2C/C(=C\c3ccccc3)C(=O)/C(=C/c3ccccc3)C2)cc1.Cl`, in series [1], the pKa was determined as 10.7. For the same molecule, the Ratio in [4] is 51.6; in series [5], 45.5. In series [2], the LogP was 4.6.

Consider `CCN(CC)CCOc1ccc(C(=O)N2C/C(=C\c3ccc(Cl)cc3)C(=O)/C(=C/c3ccc(Cl)cc3)C2)cc1.Cl`, for which, in series [1], the pKa came out at 10.8. Also, the values for the Ratio in series [4] and in series [5] were 99.7 and 118, respectively. In [2], the LogP came to 6.71. For the same molecule, the IC50 in the series with L5178Y [3] was found to be 1.53 µg/mL.

Turning to `Cc1ccc(/C=C2\CNC/C(=C\c3ccc(C)cc3)C2=O)cc1`, the Ratio in [4] stood at 4.03; in series [7], 2.42; in [8], 1; in series [5], 3.26; in series [9], 1.24. The molecule also yielded a LogP in series [2] of 4.25.

Broadly, the pKa is the pH at which an ionisable group is half protonated. High values mean a weaker acid or stronger base, low ones a stronger acid or weaker base. As a reminder, the LogP is the decadic logarithm of the partition coefficient of the neutral form, usually between octanol and water.
